ChEMBL document CHEMBL1145447, “Synthetic studies of neoclerodane diterpenes from Salvia divinorum: preparation and opioid receptor activity of salvinicin analogues” (J Med Chem, 2007)
The source made the active and inactive calls. The calls are words filed in the database; no cut-off is given here.

Columns and labels:
Mu-type opioid receptor [1] = target: T1, Mu-type opioid receptor (Homo sapiens, UniProt P35372); assay: Displacement of [125I]IOXY from human mu opioid receptor expressed in CHO cells; format: cell-based
T1 sequence (P35372 whole entry): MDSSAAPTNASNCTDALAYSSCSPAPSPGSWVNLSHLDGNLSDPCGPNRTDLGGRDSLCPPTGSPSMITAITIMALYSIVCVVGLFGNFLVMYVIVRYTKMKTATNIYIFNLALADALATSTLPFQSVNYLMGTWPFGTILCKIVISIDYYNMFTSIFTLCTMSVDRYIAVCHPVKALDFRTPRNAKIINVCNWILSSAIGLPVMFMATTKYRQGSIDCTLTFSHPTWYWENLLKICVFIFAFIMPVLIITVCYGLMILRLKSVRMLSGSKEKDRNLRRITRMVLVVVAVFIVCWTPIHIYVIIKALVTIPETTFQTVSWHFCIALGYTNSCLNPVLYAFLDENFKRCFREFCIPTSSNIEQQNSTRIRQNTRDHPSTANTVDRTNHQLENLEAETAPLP
Method in brief: (§1)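 Membranes from CHO cells stably transfected with the respective human opioid receptor cDNA (hMOR-, hDOR-, hKOR-CHO). Incubation in 50 mM Tris-HCl pH 7.4 with bacitracin, bestatin, leupeptin and chymostatin. Nonspecific binding is defined with 10 µM naloxone. Ki is the mean ± SD of at least two independent determinations.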

[2] = target: T2, Delta-type opioid receptor (Homo sapiens, UniProt P41143); assay: Displacement of [125I]IOXY from human delta opioid receptor expressed in CHO cells; format: cell-based
T2 sequence (P41143 whole entry): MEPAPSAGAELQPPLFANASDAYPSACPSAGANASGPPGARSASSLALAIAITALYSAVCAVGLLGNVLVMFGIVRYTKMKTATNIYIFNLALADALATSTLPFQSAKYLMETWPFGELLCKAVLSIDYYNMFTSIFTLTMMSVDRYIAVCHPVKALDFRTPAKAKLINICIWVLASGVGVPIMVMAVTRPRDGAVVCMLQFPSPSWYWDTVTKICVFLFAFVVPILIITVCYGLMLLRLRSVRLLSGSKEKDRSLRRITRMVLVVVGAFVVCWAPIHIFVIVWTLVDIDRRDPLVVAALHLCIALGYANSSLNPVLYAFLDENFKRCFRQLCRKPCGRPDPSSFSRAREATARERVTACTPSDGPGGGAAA
Method in brief: as §1, with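 “hKOR-CHO). Radioligand [125I]IOXY (SA 2200 Ci/mmol) labels µ, δ and κ sites.” for “hKOR-CHO).”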

[3] = target: T3, Kappa-type opioid receptor (Homo sapiens, UniProt P41145); assay: Displacement of [125I]IOXY from human kappa opioid receptor expressed in CHO cells; format: cell-based; method in brief: as §1
T3 sequence (P41145 whole entry): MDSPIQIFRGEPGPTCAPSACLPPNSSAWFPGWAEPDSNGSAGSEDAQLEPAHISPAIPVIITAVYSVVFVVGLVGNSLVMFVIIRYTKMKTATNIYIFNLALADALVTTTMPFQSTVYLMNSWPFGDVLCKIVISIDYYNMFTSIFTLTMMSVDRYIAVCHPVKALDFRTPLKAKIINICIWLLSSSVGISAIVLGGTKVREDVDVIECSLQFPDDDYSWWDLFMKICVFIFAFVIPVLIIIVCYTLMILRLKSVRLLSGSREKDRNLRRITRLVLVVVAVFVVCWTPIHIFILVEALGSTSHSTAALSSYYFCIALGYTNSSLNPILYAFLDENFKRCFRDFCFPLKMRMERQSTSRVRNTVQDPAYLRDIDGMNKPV

[4] = target: Opioid receptors; mu & kappa (Homo sapiens) (UniProt P41145+P35372); assay: Selectivity for kappa opioid receptor over mu opioid receptor; format: protein assay
Opioid receptors; mu & kappa (Homo sapiens), sequence (P35372 whole entry, looked up): as the sequence (P35372 whole entry) above
Opioid receptors; mu & kappa (Homo sapiens), sequence (P41145 whole entry, looked up): as the sequence (P41145 whole entry) above

[5] = target: Opioid receptors; delta & kappa (Homo sapiens) (UniProt P41145+P41143); assay: Selectivity for kappa opioid receptor over delta opioid receptor; format: protein assay
Opioid receptors; delta & kappa (Homo sapiens), sequence (P41143 whole entry, looked up): as the sequence (P41143 whole entry) above
Opioid receptors; delta & kappa (Homo sapiens), sequence (P41145 whole entry, looked up): as the sequence (P41145 whole entry) above

Mu-type opioid receptor [6] = target: T1, Mu-type opioid receptor; assay: Antagonist activity at human mu opioid receptor expressed in CHO cells by [35S]GTP-gamma-S binding assay; format: functional, cell-based
Method in brief: (§2)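 Antagonism is measured in a [35S]GTP-γ-S binding assay in CHO cells stably transfected with human δ, κ or µ opioid receptor cDNA. Result is given as Ke, the mean ± SD of at least two independent determinations. Test compounds come from 10 mM stocks in 100% DMSO + 10 mM 2-mercaptoethanol, stored at -80 °C. They are diluted in buffer containing 1 mg/mL BSA.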

[7] = target: T2, Delta-type opioid receptor; assay: Antagonist activity at human delta opioid receptor expressed in CHO cells by [35S]GTP-gamma-S binding assay; format: functional, cell-based; method in brief: as §2
[8] = target: T3, Kappa-type opioid receptor; assay: Antagonist activity at human kappa opioid receptor expressed in CHO cells by [35S]GTP-gamma-S binding assay; format: functional, cell-based; method in brief: as §2
[9] = target: T3, Kappa-type opioid receptor; assay: Activity at human kappa opioid receptor expressed in CHO cells by [35S]GTP-gamma-S binding assay relative to U69593; format: functional, cell-based
Method in brief: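 [35S]GTP-γ-S binding in hKOR-CHO cells (stably transfected human receptor). Emax is the percent stimulation relative to the maximal stimulation by U69,593 run in parallel. EC50 and Emax are the mean ± SE of at least three independent experiments. Emax is compared with U69,593 by one-way ANOVA with Dunnett's test. Drug dilutions are made in buffer with 1 mg/mL BSA, from 10 mM DMSO/2-mercaptoethanol stocks.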

SMILES | Ki (Mu-type opioid receptor [1]) [µM] | Ki [2] [µM] | Ki [3] [µM] | Ratio Ki [4] | Ratio Ki [5] | Ki (Mu-type opioid receptor [6]) [µM] | Ke [7] [µM] | Ke [8] [nM] | EC50 [8] [µM] | Emax [9] [%] | Ke (Mu-type opioid receptor [6]) [nM] | Activity [7] | Activity (Mu-type opioid receptor [6]) | Activity [8]
COC(=O)[C@@H]1C[C@H](OC(C)=O)C(=O)[C@H]2[C@@]1(C)CC[C@H]1C(=O)O[C@H](C3CC(OC)OC3OC)C[C@]21C (some centres not stated) | 4.81 | > 10 | 0.04 | 120 | > 250 | – | – | – | – | – | – | – | – | –
COC(=O)[C@@H]1C[C@H](OC(C)=O)C(=O)[C@H]2[C@@]1(C)CC[C@H]1C(=O)O[C@H](C3=C[C@@H](OC)O[C@H]3OC)C[C@]21C | 3.74 | > 10 | 0.18 | 21 | > 55 | 2.93 | 1.28 | 2370 | – | – | – | – | – | –
COC(=O)[C@@H]1C[C@H](OC(C)=O)C(=O)[C@H]2[C@@]1(C)CC[C@H]1C(=O)O[C@H](C3=NCCO3)C[C@]21C | > 10 | > 10 | 0.3 | > 30 | > 30 | – | – | – | – | – | – | – | – | –
COC(=O)[C@@H]1C[C@H](OC(C)=O)C(=O)[C@H]2[C@@]1(C)CC[C@H]1C(=O)O[C@H]([C@@H]3C[C@@H](OC)O[C@@H]3OC)C[C@]21C | > 10 | > 10 | 0.025 | > 400 | > 400 | 1.37 | > 10 | – | 2.35 | 95 | – | – | – | –
COC(=O)[C@@H]1C[C@H](OC(C)=O)C(=O)[C@H]2[C@@]1(C)CC[C@H]1C(=O)O[C@H](C3=CC(=O)OC3O)C[C@]21C (some centres not stated) | – | – | – | – | – | – | 2.83 | 440 | – | – | 760 | – | – | –
COC(=O)[C@@H]1C[C@H](OC(C)=O)C(=O)[C@H]2[C@@]1(C)CC[C@H]1C(=O)O[C@H](C3=C[C@@H](OC)O[C@@H]3OC)C[C@]21C | 3.19 | > 10 | 0.42 | 8 | > 23 | 2.32 | 3.28 | 9700 | – | – | – | – | – | –
COC(=O)[C@@H]1C[C@H](OC(C)=O)C(=O)[C@H]2[C@@]1(C)CC[C@H]1C(=O)O[C@H]([C@]3(O)[C@H](OC)O[C@H](OC)[C@H]3O)C[C@]21C [SALVINICIN A] | > 10 | > 10 | 0.39 | > 26 | > 26 | – | – | – | – | – | – | – | – | –
COC(=O)[C@@H]1C[C@H](OC(C)=O)C(=O)[C@H]2[C@@]1(C)CC[C@H]1C(=O)OC([C@]3(O)[C@H](OC)O[C@H](OC)[C@H]3OC(C)=O)C[C@]21C (some centres not stated) | > 10 | > 10 | > 10 | – | – | – | – | – | – | – | – | – | – | –
COC(=O)[C@@H]1C[C@H](OC(C)=O)C(=O)[C@@H]2[C@@]3(C)C[C@@H](c4nc(C)no4)OC(=O)[C@H]3CC[C@]21C | > 10 | > 10 | 0.99 | > 10 | > 10 | 1.53 | 4.23 | 5680 | – | – | – | – | – | –
COC(=O)[C@@H]1C[C@H](OC(C)=O)C(=O)[C@H]2[C@@]1(C)CC[C@H]1C(=O)O[C@H](c3ccoc3Br)C[C@]21C | 1.45 | 7.62 | – | – | – | – | – | – | – | 104 | – | – | – | –
COC(=O)[C@@H]1C[C@H](OC(C)=O)C(=O)[C@H]2[C@@]1(C)CC[C@H]1C(=O)O[C@H](c3nc(C)no3)C[C@]21C | > 10 | > 10 | 0.056 | > 170 | > 170 | 0.43 | – | 360 | – | – | – | inactive | – | –
COC(=O)[C@@H]1C[C@H](OC(C)=O)C(=O)[C@H]2[C@@]1(C)CC[C@H]1C(=O)O[C@H]([C@@H]3CCOC3)C[C@]21C | 9.79 | > 10 | 0.0037 | – | – | – | – | – | 0.75 | 81 | – | inactive | inactive | –
COC(=O)[C@@H]1C[C@H](OC(C)=O)C(=O)[C@H]2[C@@]1(C)CC[C@H]1C(=O)OC([C@]3(O)[C@@H](OC)O[C@@H](OC)[C@H]3OC(C)=O)C[C@]21C (some centres not stated) | > 10 | > 10 | > 10 | – | – | – | – | – | – | – | – | – | – | –
COC(=O)[C@@H]1C[C@H](OC(C)=O)C(=O)[C@H]2[C@@]1(C)CC[C@H]1C(=O)O[C@H](C3CCOC3)C[C@]21C (some centres not stated) | – | > 10 | 0.014 | – | – | – | – | – | – | – | – | – | – | –
COC(=O)[C@@H]1C[C@H](OC(C)=O)C(=O)[C@H]2[C@@]1(C)CC[C@H]1C(=O)OCC[C@]21C | > 10 | > 10 | 3.4 | > 3 | > 3 | – | – | – | – | – | – | – | – | –
COC(=O)[C@@H]1C[C@H](OC(C)=O)C(=O)[C@H]2[C@@]1(C)CC[C@H]1C(=O)O[C@H]([C@@H]3C[C@@H](OC)O[C@H]3OC)C[C@]21C | > 10 | > 10 | 0.125 | > 80 | > 80 | – | – | – | – | – | – | inactive | inactive | inactive
COC(=O)[C@@H]1C[C@H](OC(C)=O)C(=O)[C@@H]2[C@@]3(C)C[C@@H]([C@]4(O)[C@@H](OC)O[C@@H](OC)[C@H]4O)CC(=O)[C@@H]3CC[C@]21C [SALVINICIN B] | > 10 | > 10 | 7.02 | 1.4 | 1.4 | – | – | – | – | – | – | – | – | –
COC(=O)[C@@H]1C[C@H](OC(C)=O)C(=O)[C@H]2[C@@]1(C)CC[C@H]1C(=O)O[C@H](C3=CC(OC)OC3OC)C[C@]21C (some centres not stated) | > 10 | > 10 | 0.44 | > 20 | > 20 | – | – | – | – | – | – | – | – | –
COC(=O)[C@@H]1C[C@H](O)C(=O)[C@H]2[C@@]1(C)CC[C@H]1C(=O)O[C@H](c3ccoc3)C[C@]21C [SALVINORIN B] | > 10 | > 10 | – | – | – | – | – | – | – | – | – | – | – | –
COC(=O)[C@@H]1C[C@H](OC(C)=O)C(=O)[C@@H]2[C@@](C)(CCC3CCOC3)[C@H](C(=O)O)CC[C@]21C (some centres not stated) | > 10 | > 10 | 0.91 | > 10 | > 10 | – | – | – | – | – | – | – | – | –
